Screens as filed in PubChem.
Shown are actives, neighbours in structure and some others; about 3.8% of the full set was active somewhere.
hERG rescue: hERG (human) protection from proarrhythmic block; actives 0.51% (n = 310,000); CHO-hERG, FluxOR thallium flux, dofetilide IC70 present; activation (rescue from dofetilide block), less the hit threshold, % at 10 µM;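 active = activation above the mean of controls blocked by dofetilide plus 5 SD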;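 note: thallium influx through hERG after potassium depolarization seen as dye fluorescence rise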
KCNK9 block: inhibitors of human KCNK9 two-pore domain potassium channel; Q9NPC2; HEK293 KCNK9, FluxOR thallium flux fluorescence; active compounds read low; B-score at 10 µM; actives 1.2% (n = 310,000);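 active = ratio B-score over 3 SD below the library mean, with starting fluorescence within 5 SD of its mean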;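 note: negative B-score means less thallium flux so channel inhibition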
Kir21 block: blocks the mouse Kir2.1 inward-rectifier potassium channel. P35561. HEK293-Kir2.1, FluxOR thallium flux fluorescence; active compounds read low. B-score at 10 µM. actives 0.85% (n = 310,000). AID 1672;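 active = fluorescence ratio B-score at or below minus 3 SD of library scores, with starting-brightness B-score within 2 SD, cut at about -4.2 in these data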;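 note: channel flux triggered by added potassium and thallium sulfate stimulus; B-score of peak minus minimum fluorescence over baseline after thallium stimulus; more negative B-score means stronger Kir2.1 block with less thallium influx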
KCNQ1 pot: potentiators or activators of human KCNQ1 potassium channel; AID 2648; B-score at 10 µM; CHO-K1 KCNQ1, thallium flux FluxOR fluorescence; active compounds read high; actives 0.35% (n = 310,000); P51787;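 active = fluorescence ratio B-score, a plate-corrected score, at least three library SD, with initial intensity B-score within 5 SD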
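System: CHO-K1 cells stably expressing KCNQ1 / Medium: assay buffer for compound exposure, DMSO matched across wells / Reagent: thallium- and potassium-containing depolarizing buffer / Compound: one concentration, matched DMSO / Incubation: 20 min compound pretreatment at room temperature / Measured by: kinetic FluxOR fluorescence, 10 s baseline plus 110 s post-stimulus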
KCNQ1 inh: human KCNQ1 channel inhibition; CHO-K1 KCNQ1, FluxOR thallium flux fluorescence; active compounds read high; actives 1.3% (n = 310,000); AID 2642; B-score at 10 µM;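 active = compounds whose thallium flux B-score, printed positive for inhibition, exceeds three library SD while starting fluorescence stays within three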;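 note: channel opened by potassium depolarization with thallium stimulus after 20 min compound exposure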
KCNK3 inh: human KCNK3 channel inhibition, primary screen. O14649. CHO-KCNK3 thallium flux, FluxOR fluorescence; active compounds read low. B-score at 10 µM. actives 0.84% (n = 340,000). AID 602410;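 active = B-score under library mean minus 4 SD, starting fluorescence ratio at most library mean plus 5 SD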;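 note: more negative B-score means stronger inhibition of thallium flux through KCNK3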
Target sequence (O14649 whole entry, looked up): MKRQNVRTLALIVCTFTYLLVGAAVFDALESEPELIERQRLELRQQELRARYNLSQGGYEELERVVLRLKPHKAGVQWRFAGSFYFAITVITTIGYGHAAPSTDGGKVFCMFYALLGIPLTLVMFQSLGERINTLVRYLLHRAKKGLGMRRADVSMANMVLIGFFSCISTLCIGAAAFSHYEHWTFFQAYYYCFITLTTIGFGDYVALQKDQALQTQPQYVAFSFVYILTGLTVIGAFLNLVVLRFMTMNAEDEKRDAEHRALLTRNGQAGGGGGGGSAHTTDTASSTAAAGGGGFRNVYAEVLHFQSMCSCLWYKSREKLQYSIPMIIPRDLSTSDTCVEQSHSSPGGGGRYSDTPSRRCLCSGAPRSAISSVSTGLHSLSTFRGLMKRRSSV
KCNK3 confirm: human KCNK3 channel inhibition, confirmation assay; shares compounds with KCNK3 inh; CHO-KCNK3 thallium flux, FluxOR fluorescence; 0% buffer, 100% carvedilol maximal block; ratio percent of control, % at 10 µM; actives 99% (n = 2,400);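 active = ratio percent of control, averaged over triplicates, above buffer control mean plus 5 SD, cut at about 64% in these data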;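 note: ratio is the fluorescence rise from min to max over baseline after thallium stimulus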
KCNK3 noninduced: counter-screen for KCNK3 inhibitors: effect in non-induced cells; shares compounds with KCNK3 inh; non-induced KCNK3 parental cells, FluxOR thallium flux; active compounds read low; thallium flux ratio (lower = more inhibition) at 10 µM; actives 40% (n = 2,400);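 active = thallium flux ratio, averaged over three wells, more than 5 SD below the buffer control mean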;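 note: host cells are CHO cells without KCNK3 induction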
A number is an active result; 0 = inactive; - = not tested or not shown.

SMILES	hERG rescue	KCNK9 block	Kir21 block	KCNQ1 pot	KCNQ1 inh	KCNK3 inh	KCNK3 confirm	KCNK3 noninduced
C/C(=N\Nc1cccc2cccnc12)c1ccccc1O	0	0	0	0	0	-10.4	108.0	0
Cc1ccc(C(=O)Nc2cccc(NC(=O)c3cccs3)c2)c(C)c1	0	-6.99	0	0	0	-10.5	85.0	0
CCN1C(=O)C(CC(=O)Nc2ccc(OC)cc2)N(CCc2ccc(F)cc2)C1=S (centres undefined)	0	0	0	0	0	-9.01	116.3	0
c1ccc2c(c1)Sc1ccccc1-n1cnnc1-2	0	0	0	0	0	0	-	-
O=C(OCC#CCSc1nc2ccccc2o1)c1cc2ccccc2o1	0	0	0	0	0	-10.8	104.7	0.153
O=C(COC(=O)CN1C(=O)c2ccccc2C1=O)Nc1cccc(F)c1	-	-	-	-	-	0	-	-
Cc1cc(C)n(-c2ccc(C(=O)N3CCN(c4ccccn4)CC3)cc2)n1	-	-	-	-	-	0	-	-
Cc1cccc(NS(=O)(=O)c2c(C)noc2C)c1	0	0	0	0	0	0	-	-
C=CCOc1cccc(C2C(C(=O)c3cc4ccccc4o3)=C(O)C(=O)N2c2cc(C)on2)c1 (centres undefined)	0	0	0	0	0	0	-	-
O=C(Nc1ccccc1)c1sccc1Oc1ccc([N+](=O)[O-])cc1F	0	0	0	0	0	-9	113	0
CSc1cccc(CN2CCC(CO)(Cc3cccc(C(F)(F)F)c3)CC2)c1	0	0	0	0	0	-11	116	0.15
CC(=O)c1ccc(COC(=O)c2cc3ccccc3oc2=O)cc1	0	0	0	0	0	0	-	-
O=C(N/N=C/c1ccccn1)c1ccco1	0	0	0	0	0	0	-	-
CCn1nc(C(=O)N[C@@H](CCSC)c2nc3ccccc3[nH]2)c2ccccc2c1=O	0	0	0	0	0	0	-	-
O=C(CCc1ccc(O)cc1)NNC(=S)NCCc1ccccc1	0	0	0	0	0	0	-	-
CCCN1CCN(C(=O)Nc2cccc(C(F)(F)F)c2)CC1	0	0	0	0	0	-10.3	106.3	0
CCn1c(SCC(=O)Nc2oc(-c3ccccc3)c(-c3ccccc3)c2C#N)nnc1-c1ccncc1	0	0	0	0	0	-9.3	118	0.14
CCOc1ccc(S(=O)(=O)NCCC(=O)N2CC=C(c3ccccc3)CC2)cc1	-	-	-	-	-	0	-	-
CCOC(=O)c1cc2ccc3ccccc3c2s1	0	0	0	0	0	-9.75	99.3	0
Cc1cc(N/N=C/c2ccc(Cl)cc2)nc(NCc2ccccc2)n1	0	0	0	0	0	0	-	-
Brc1ccccc1Cn1c(-c2cscn2)nc2ccccc21	0	0	0	0	0	0	-	-
O=C(CS(=O)(=O)c1ccccc1)N1CCN(c2ccccc2)CC1	0	0	0	0	0	0	-	-
CSc1ccccc1NC(=O)c1cc(-c2cccnc2)nc2ccc(Br)cc12	0	0	0	0	0	-12.8	109.3	0.147
COC(=O)c1sccc1NC(=O)c1cc(-c2cc(C)ccc2C)nc2ccccc12	0	0	0	0	0	0	-	-
O=C1CC(Cc2ccccc2)C(=O)N1CCc1ccc2c(c1)OCO2 (centres undefined)	0	0	0	0	0	0	-	-
CCOc1ccccc1NC(=O)C(NCCN(C)C)c1ccccc1 (centres undefined)	0	0	0	0	0	0	-	-
CCn1c(COc2ccc(C)cc2)nc2ccccc21	0	0	0	0	0	-12	111.7	0
Cc1csc(=O)n1CCC(=O)OCC(=O)Nc1ccc(F)c(F)c1F	0	0	0	0	0	0	-	-
COCCN(CCOC)c1nc(-c2ccc(Cl)cc2)nc2ccccc12	0	-7.55	0	0	0	-9.23	128.0	0
COc1ccccc1/C=N/NC(=O)CSc1ccc2ccccc2n1	0	0	0	0	0	-11	114	0
